# Screening results as filed in PubChem.
# This is one part of a sample in which hits are shown more often than they occur.
# FXN GAA850 act – activators of GAA850 frataxin (FXN) promoter; activation, % at 6 µM; HEK293 lucGAA850 FXN promoter luciferase reporter, 24 h; percent of 10 µM SAHA response; 0.56% of 360,000 active; AID 540364;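 active means activation above the average of all compounds screened plus 3 SD, cutoff fixed separately per campaign, cut at about 7.5% in these data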;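 further: 0% = DMSO wells and 100% = 10 µM SAHA wells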
# CHOP inh – blocks CHOP induction under ER stress; inhibition, % at 10 µM; AID 2732; CHO-K1 CHOP-promoter luciferase, tunicamycin-induced, 15-18 h; 3.8% of 220,000 active;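 active means compounds that reduced the stress-induced luciferase reporter signal by more than about 70% of percent inhibition, limit read from the data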;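 further: 0% = tunicamycin plus vehicle and 100% = wells without tunicamycin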
# UPR XBP1 act – adaptive UPR (XBP1) activation; activation, % at 20 µM; CHO-XBP1 luciferase reporter, IRE1-XBP1 UPR activation, luminescence; percent of tunicamycin response, DMSO as zero; AID 463104; 0.33% of 330,000 active;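 active means versus positive control, 20 µM dose yields 30% or more activation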;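 further: 100% = tunicamycin at 10 µg/mL and 0% = DMSO only wells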
#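 Assay system: CHO-XBP1 luciferase reporter cells; Schedule: 6 h treatment, 37 °C; Detection: glow luminescence from Steady-Glo reagent; Benchmarks: high control tunicamycin 10 µg/mL final, low control DMSO vehicle only.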
# UPR CHOP act – activators of apoptotic arm of unfolded protein response (CHOP); CHO-CHOP luciferase reporter, UPR activation, luminescence; percent of tunicamycin response over DMSO baseline; activation, % at 10 µM; 0.34% of 330,000 active;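 active means at 10 µM dose, activation of 40% or more, normalized to positive control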;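 further: 100% = tunicamycin at 10 µg/mL and 0% = DMSO alone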
#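 System: CHO-CHOP luciferase reporter cell line | Buffer or medium: F12 medium containing 10% fetal bovine serum | Doses: One dose, 10 µM in 0.5% DMSO | Times: 6 h compound exposure at 37 °C after overnight seeding | Signal: Luciferase luminescence | Read-out: % activation vs tunicamycin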
# * marks the source's active call; other numbers are inactive results; . = no result shown.
SMILES,FXN GAA850 act,CHOP inh,UPR XBP1 act,UPR CHOP act
COc1ccccc1NC(=O)Cn1c(=O)n(-c2ccccc2)c(=O)c2oc3ccccc3c21,1.3,81.0*,-3.2,2.8
CCOC(=O)CN(C(=O)c1snc(C(N)=O)c1N)C(C(=O)NCCC(C)C)c1ccc(C)cc1 (centres undefined),-1.1,.,.,.
COc1cc(/C=N/NC(=O)COc2c(C)cc([N+](=O)[O-])cc2C)ccc1OC(=O)c1ccccc1Br,0.4,76.3*,4.5,2.5
COC(=O)c1cc(OC)c(OC)cc1NC(=O)CCN1C(=O)C2CCCCC2C1=O (centres undefined),-0.4,.,.,.
CCc1nc2c(OCc3ccc4c(c3)OCO4)cccn2c1N(C=O)Cc1ccc(OC)cc1,0.5,.,.,.
O=C(Nc1ccc(S(=O)(=O)N2CCOCC2)cc1)c1cc(-c2cc(Cl)ccc2O)n[nH]1,-4.6,2.4,9.4,1.0
COc1ccc(C(=O)OC(C(=O)c2ccccc2)c2ccccc2)cc1 (centres undefined),1.2,72.3*,-1.9,-1.8
COc1ccc(/C=N/n2c(-c3ccco3)nc3ccccc3c2=O)cc1,-0.5,80.0*,2.1,2.6
NC(=O)c1ccsc1NC(=O)COC(=O)Cc1cccc2ccccc12,-4.2,84.6*,-1.4,0.0
C#CCOc1ccc(CNC[C@H]2O[C@@H](n3ccc(N)nc3=O)[C@H](O)[C@@H]2O)cc1,0.1,.,.,.
CN1CCCCC1(C)C(=O)NCc1cc(Cl)ccc1F (centres undefined),-0.6,.,.,.
Cc1cccc(NC(=O)c2nc[nH]c2C(=O)N[C@@H](C)C(=O)OCc2ccccc2)c1,0.5,89.7*,-5.2,-0.3
COc1cc(F)ccc1-c1csc(C(O)(c2ccccc2)C(F)(F)F)n1 (centres undefined),3.6,.,.,.
Cc1ccccc1Cn1cc(NC(=O)c2noc3c2CC(C(C)(C)C)CC3)cn1 (centres undefined),4.6,85.6*,2.1,0.7
CCCCSc1nnc(-c2ccccc2)c2ccccc12,3.5,82.3*,5.3,0.1
Cc1noc(C)c1C(=O)N1CCC1(C)C(=O)NS(=O)(=O)c1ccccc1Cl (centres undefined),0.2,.,.,.
CC(=O)Oc1c(C)cc(Cl)cc1C(=O)Nc1ccc([N+](=O)[O-])cc1Cl,-5.8,92.4*,14.0,33.7
CCCCCCc1cc2cc(S(=O)(=O)c3ccc(F)c(Cl)c3)c(=O)oc2cc1O,0.5,91.5*,2.4,0.5
CCOC(=O)c1ccccc1NC1c2ccccc2C(=O)N1c1ccc(C)cn1 (centres undefined),1.8,85.3*,-2.6,5.3
O=S(=O)(N1CCCCC1)N1CCN(CC(O)COc2ccc3cc(Br)ccc3c2)CC1 (centres undefined),-2.1,86.7*,0.3,0.1
COc1ccc(Br)cc1C(=O)Nc1ccc(C(=O)NCC(C)C)cc1,0.5,55.6,2.1,-1.1
Cc1ccc(NC(=O)C2(C)CCN2C(=O)Cc2ccc(C(C)(C)C)cc2)cc1C (centres undefined),0.5,.,.,.
CC(C)(C)c1ccc(NC(=O)Nc2ccc3ccccc3n2)cc1,0.5,85.3*,0.5,2.2
O=C1c2cccc3cccc(c23)C(=O)N1Cc1cccnc1,2.8,-3.8,-1.7,-1.0
Cc1cc2c(s1)c1cnn(CC(=O)NCCc3ccccc3)c(=O)c1n2C,.,86.9*,-4.2,-1.0
SMILES,FXN GAA850 act,CHOP inh,UPR XBP1 act,UPR CHOP act
CCC(C)Oc1cccc(C(=O)Nc2ccccc2N2CCOCC2)c1 (centres undefined),-2.0,75.3*,1.1,1.3
CCOC(=O)c1sc(NC(=O)CSc2nc(C)cc(-c3ccccc3)n2)c(C#N)c1C,1.5,-7.1,-0.1,0.0
C=CCOC(=O)C1=C(C)NC(SCC(N)=O)=C(C#N)C1c1cccs1 (centres undefined),1.4,-2.4,-5.3,-1.1
CSc1ccc(CN(C)Cc2nc3cc(C(F)(F)F)ccc3c(=O)[nH]2)cc1,-0.5,71.0*,2.1,-0.1
S=c1[nH]nc(-c2cccs2)n1/N=C/c1cn(-c2ccccc2)nc1-c1cccs1,2.2,79.2*,5.7,10.1
C=CCn1c(SCC(O)Cn2c3ccccc3c3ccccc32)nnc1-c1ccco1 (centres undefined),-2.1,77.2*,2.1,-1.9
CC(/C=C1\N=C(SCc2ccccc2Cl)SC1=O)=C\c1ccccc1,1.6,75.8*,2.0,1.2
CN(C)c1cccc(C(=O)OCc2cc(=O)oc3cc(O)ccc23)c1,3.2,90.1*,0.7,2.4
O=C(Nc1ccc(C(O)c2ccccc2)cc1)[C@H]1C[C@H](O)[C@@H](CO)O1 (some centres undefined),2.3,.,.,.
CSc1ccc(CNC(=O)C2(C)CCCN(C(C)=O)C2)cc1 (centres undefined),-0.6,.,.,.
CCc1ccc(OCC(=O)N/N=C(\C)c2ccc(OC(F)F)cc2)cc1,1.8,78.3*,-3.4,1.7
CCOC(=O)Cc1cnc(NC(=O)NC(C(=O)OCC)(c2ccccc2)C(F)(F)F)s1 (centres undefined),0.9,84.8*,4.7,3.3
CCCCOCCCNc1ncnc2c1[nH]c1ccccc12,-6.2,84.7*,0.4,8.3
COC(=O)c1ccc(NC(=O)Nc2ccc(F)c(Cl)c2)cc1,2.9,86.0*,0.4,3.9
CCC(=O)Nc1ccc(N2CCCCC2)cc1,3.6,31.1,-0.4,0.8
Cc1ccc(F)c(S(=O)(=O)NC(=O)C2(C)CCN2C(=O)Cc2cc(F)ccc2F)c1 (centres undefined),2.4,.,.,.
CSc1ncnc2c1ncn2CCCN1CCN(Cc2cccc3ccccc23)CC1,-1.4,.,.,.
CC12C(=O)N(c3ccccn3)C(=O)C1C1C=CC2C1 (centres undefined),0.5,75.3*,-2.1,-2.7
O=[N+]([O-])c1ccc(/C=N/Nc2nc(-c3ccccc3)c3cc(Br)ccc3n2)o1,0.8,82.4*,-1.0,4.3
O=C(Cn1cnc2sc(-c3ccccc3)cc2c1=O)NCc1ccccc1,-4.0,58.2,-2.4,0.1
CC(C)(C)C1CCC2(CC1)SCC(=O)N2c1ccccc1 (centres undefined),2.3,77.0*,2.1,-1.0
Cc1ccc(-c2nc(N)sc2-c2ccccc2)cc1C,2.5,86.7*,5.1,0.8
CCCCN(CCCNC(=O)c1ccc2c(c1)NC(=O)CN2C)c1ccccc1,-0.8,.,.,.
O=[N+]([O-])c1cc(-c2nnc(N3CCOCC3)c3ccccc23)ccc1N1CCOCC1,4.1,32.9,-0.4,-1.2
COc1ccccc1C(=O)Oc1cc(N)n(S(=O)(=O)c2ccc(C)cc2)n1,0.4,78.5*,2.8,-1.8
SMILES,FXN GAA850 act,CHOP inh,UPR XBP1 act,UPR CHOP act
C=CCOc1cccn2c(N(C)C(=O)c3ccccc3F)c(CC)nc12,-0.7,.,.,.
c1ccc(OCc2nc(-c3ccncc3)no2)cc1,2.0,-5.2,3.9,6.6
O=C(COc1cccc(Br)c1)N/N=C1\CCCc2ccccc21,0.0,74.5*,-1.1,0.8
CC(C)(C)OC(=O)CNC(=O)c1[nH]cnc1C(=O)N[C@@H](Cc1ccccc1)C(=O)OC(C)(C)C,0.0,90.0*,2.1,0.1
COc1cccc(NS(=O)(=O)c2cc(C)sc2C)c1,0.8,75.5*,-2.1,3.1
CCOC(=O)C1CCCN(C(=O)C2COc3ccccc3O2)C1 (centres undefined),-1.0,.,.,.
